Assay results from PubChem BioAssay.
The source made the active and inactive calls.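 How the source made its calls, unless noted: active means viability at or below 10% of carrier control in both of two separate runs; inconclusive means viability at or below 10% in only one of the two runs; inactive means the rest.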

What was measured:
[1] = SK-BR-3 cell growth inhibitors, pilot screen, 24 h, human (AID 572); details: SK-BR-3 viability, CellTiter-Glo luminescence, at 10 µM, stronger effect = lower value;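 further: compound exposure lasted between 18 and 24 h rather than exactly 24 h; 100% = carrier-treated control wells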
[2] = HUVEC growth inhibition – cell-based, human, primary screen (AID 575;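 active means viability at or below 30% in both replicate assays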;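 further: 100% = median of untreated cell wells with 0.1% DMSO on each plate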); details: HUVEC proliferation, CellTiter-Glo luminescence, 72 h; at 10 µM; stronger effect = lower value
Method in brief: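 system = HUVEC primary cells | amount = 1250 cells/well | buffer or medium = supplemented EBM, 2% fetal bovine serum | dosing = single-point 10 µM, DMSO 0.1% final | times = 72 h compound incubation | detection = CTG luminescence | read-out = % viability relative to median vehicle-well signal on each plate | control set = vehicle and MePR control wells | format = collagen-coated 384-well format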

[3] = growth inhibitors of H69AR lung tumor, primary screen, human, duplicate replicates (AID 580;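 active means viability at or under a set limit in both replicates, limit being median viability minus 3 SD, cut at about 48% in these data, passing the limit was not always enough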;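 further: 100% = mean luminescence of untreated wells and 0% = no signal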); details: H69AR lung tumor cells viability, ATP luminescence, 72 h; at 10 µM; stronger effect = lower value
[4] = reversal of MRP1-mediated doxorubicin resistance, pilot screen, H69AR cells, doxorubicin co-treatment (AID 601;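 active means viability loss from added drug above about 55%, and viability with drug at most 40%, in both replicates, limit read from the data, passing the limit was not always enough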); details: CellTiter-Glo, 72 h, at 10 µM; for differential viability (reversal): stronger effect = higher value
[5] = 384-well plate pilot, post-Golgi transport modulator project, inhibition of yeast transport mutant growth (AID 636; in the data active means inhibition above about 31%); details: absorbance 615 nm, about 18 h, stronger effect = higher value
[6] = growth suppression of yeast trafficking mutant, preliminary HTS, modulators of trafficking downstream of Golgi apparatus project, 1536-format plate, OD 615 nm (AID 637; in the data active means inhibition above about 30%); details: yeast transport mutant growth, absorbance 615 nm, 18 h; stronger effect = higher value
[7] = H69AR cells + 2 uM doxorubicin, measured here: viability with 2 uM doxorubicin, stronger effect = lower value
[8] = H69AR cells, compound alone cytotoxicity

For `CN1CCc2c(sc3c2c(=O)n(-c2ccccc2)c2nnc(SCc4ccccc4)n32)C1`, the viability [1] was 77% (inactive), the viability [2] was 108% (inactive) and the viability [3] was 95.8% (inactive). The differential viability (reversal) ([4]; H69AR cells + 2 uM doxorubicin) was 9.76% (inactive), the viability [4, 7] was 86% and the viability [4, 8] was 95.8%. For the same compound, the inhibition [5] was -2.33% (inactive) and the inhibition [6] was 1.82% (inactive).
In the case of `Cc1ccc2c(c1)NC(=O)C(CC(=O)NCCCN1CCN(c3cc(Cl)ccc3C)CC1)O2` (centres undefined), the viability [1] is reported as 75.5% (inactive), the viability [2] is reported as 1.67% (active) and the viability [3] is reported as 22.9% (active). For the same compound, the differential viability (reversal) ([4]; H69AR cells + 2 uM doxorubicin) was -17.8% (inactive), the viability [4, 7] was 40.7% and the viability [4, 8] was 22.9%. The inhibition [5] was 3.07% (inactive) and the inhibition [6] was 0.98% (inactive).
For `Cn1nc(C(C)(C)C)cc1C(=O)NCc1ccc(N2CCCC2=O)cc1`, the viability [1] was 87% (inactive), the viability [2] was 15.1% (active) and the viability [3] was 99% (inactive). For the same compound, the differential viability (reversal) ([4]; H69AR cells + 2 uM doxorubicin) was -3.59% (inactive), the viability [4, 7] was 103% and the viability [4, 8] was 99%. For the same compound, the inhibition [5] was -5.34% (inactive) and the inhibition [6] was 0.91% (inactive).
For `O=C(O)CC1Sc2nc3ccccc3n2C1=O` (centres undefined), the viability [1] was 105% (inactive), the viability [2] was 111% (inactive) and the viability [3] was 102% (inactive). The differential viability (reversal) ([4]; H69AR cells + 2 uM doxorubicin) was 6.67% (inactive), the viability [4, 7] was 95.4% and the viability [4, 8] was 102%. The inhibition [5] was -6.08% (inactive) and the inhibition [6] was -5.27% (inactive).
With `Cc1ccc(C)c(NS(=O)(=O)c2ccc(NC(=O)c3ccco3)cc2)c1` the viability [1] was 72% (inactive), the viability [2] was 78.5% (inactive) and the viability [3] was 90.5% (inactive). For the same compound, the differential viability (reversal) ([4]; H69AR cells + 2 uM doxorubicin) was -5.62% (inactive), the viability [4, 7] was 96.1% and the viability [4, 8] was 90.5%. For the same compound, the inhibition [5] was -8.92% (inactive) and the inhibition [6] was -6.91% (inactive).
For `CCO/C([O-])=N/c1c[n+](N2CCOCC2)no1`, the viability [1] was 81% (inactive), the viability [2] was 95.9% (inactive) and the viability [3] was 86.7% (inactive). For the same compound, the differential viability (reversal) ([4]; H69AR cells + 2 uM doxorubicin) was -3.3% (inactive), the viability [4, 7] was 90% and the viability [4, 8] was 86.7%. The inhibition [5] was 1.3% (inactive) and the inhibition [6] was 2.33% (inactive).
For `CCOCC(O)CS(=O)Cc1ccccc1` (centres undefined), the viability [1] was 111% (inactive), the viability [2] was 113% (inactive) and the viability [3] was 98.5% (inactive). The differential viability (reversal) ([4]; H69AR cells + 2 uM doxorubicin) was 22.1% (inactive), the viability [4, 7] was 76.4% and the viability [4, 8] was 98.5%. The inhibition [5] was -6.67% (inactive) and the inhibition [6] was -4.55% (inactive).
For `Cc1c(NC(=O)C(C)Oc2ncnc3ccccc23)c(=O)n(-c2ccccc2)n1C` (centres undefined), the viability [1] was 115% (inactive), the viability [2] was 91.9% (inactive) and the viability [3] was 97% (inactive). The differential viability (reversal) ([4]; H69AR cells + 2 uM doxorubicin) was 7.01% (inactive), the viability [4, 7] was 90% and the viability [4, 8] was 97%. The inhibition [5] was -4.42% (inactive) and the inhibition [6] was -3.28% (inactive).
In the case of `Cn1cnc2c1c(=O)[nH]c(=O)n2C`, the viability [1] is reported as 108% (inactive), the viability [2] is reported as 85.7% (inactive) and the viability [3] is reported as 96.1% (inactive). For the same compound, the differential viability (reversal) ([4]; H69AR cells + 2 uM doxorubicin) was -0.7% (inactive), the viability [4, 7] was 96.8% and the viability [4, 8] was 96.1%. For the same compound, the inhibition [5] was -0.91% (inactive) and the inhibition [6] was 6.33% (inactive).
In the case of `CCC1Oc2ccc(C)cc2N(CC(=O)NCCCN2CCCCC2CC)C1=O` (centres undefined), the viability [1] is reported as 99% (inactive), the viability [2] is reported as 83.7% (inactive) and the viability [3] is reported as 87.5% (inactive). For the same compound, the differential viability (reversal) ([4]; H69AR cells + 2 uM doxorubicin) was -6.5% (inactive), the viability [4, 7] was 93.9% and the viability [4, 8] was 87.5%. For the same compound, the inhibition [5] was -0.78% (inactive) and the inhibition [6] was -0.66% (inactive).
With `O=C(NO)c1ccccc1O` the viability [1] was 109% (inactive), the viability [2] was 86.7% (inactive) and the viability [3] was 105% (inactive). The differential viability (reversal) ([4]; H69AR cells + 2 uM doxorubicin) was 23.1% (inactive), the viability [4, 7] was 81.8% and the viability [4, 8] was 105%. The inhibition [5] was -1.95% (inactive) and the inhibition [6] was 6.83% (inactive).
In the case of `O=C(c1nn2cccnc2c1Cl)N1CCN(c2ccccc2)CC1`, the viability [1] is reported as 66% (inactive), the viability [2] is reported as 102% (inactive) and the viability [3] is reported as 108% (inactive). For the same compound, the differential viability (reversal) ([4]; H69AR cells + 2 uM doxorubicin) was 10.1% (inactive), the viability [4, 7] was 97.8% and the viability [4, 8] was 108%. For the same compound, the inhibition [5] was -6.99% (inactive) and the inhibition [6] was 3.82% (inactive).
With `Cc1ccc(CCNC(=O)C2CCC(=O)N2C2CCCC2)cc1` (centres undefined) the viability [1] was 79% (inactive), the viability [2] was 99.7% (inactive) and the viability [3] was 94.9% (inactive). The differential viability (reversal) ([4]; H69AR cells + 2 uM doxorubicin) was 13% (inactive), the viability [4, 7] was 81.9% and the viability [4, 8] was 94.9%. For the same compound, the inhibition [5] was -2.08% (inactive) and the inhibition [6] was 0% (inactive).
With `COc1ccc(CN(C(=O)CN2C(=O)COc3ccccc32)C2CCCC2)c(OC)c1` the viability [1] was 110% (inactive), the viability [2] was 87.4% (inactive) and the viability [3] was 92.5% (inactive). The differential viability (reversal) ([4]; H69AR cells + 2 uM doxorubicin) was 4.62% (inactive), the viability [4, 7] was 87.9% and the viability [4, 8] was 92.5%. The inhibition [5] was -4.52% (inactive) and the inhibition [6] was -0.18% (inactive).
With `COCCCN1C(=O)C(O)=C(C(C)=O)C1c1ccccn1` (centres undefined) the viability [1] was 106% (inactive), the viability [2] was 102% (inactive) and the viability [3] was 86.6% (inactive). The differential viability (reversal) ([4]; H69AR cells + 2 uM doxorubicin) was 0.675% (inactive), the viability [4, 7] was 85.9% and the viability [4, 8] was 86.6%. The inhibition [5] was -3.73% (inactive) and the inhibition [6] was -1.45% (inactive).
For `Cc1cc(C)nc(-n2nc(C)cc2NC(=O)c2ccc(Br)o2)n1`, the viability [1] was 108% (inactive), the viability [2] was 87.4% (inactive) and the viability [3] was 71.9% (inactive). For the same compound, the differential viability (reversal) ([4]; H69AR cells + 2 uM doxorubicin) was -11.4% (inactive), the viability [4, 7] was 83.3% and the viability [4, 8] was 71.9%. The inhibition [5] was -3.73% (inactive) and the inhibition [6] was 5.27% (inactive).
In the case of `Cc1cc(C)c2nc(C(F)(F)F)nc(NCCCN3CCCC3=O)c2c1`, the viability [1] is reported as 113% (inactive), the viability [2] is reported as 51.4% (inactive) and the viability [3] is reported as 83.7% (inactive). For the same compound, the differential viability (reversal) ([4]; H69AR cells + 2 uM doxorubicin) was -9.04% (inactive), the viability [4, 7] was 92.7% and the viability [4, 8] was 83.7%. For the same compound, the inhibition [5] was -4.38% (inactive) and the inhibition [6] was 0.65% (inactive).
In the case of `C=CCOC(=O)C1=C(C)NC(=O)NC1c1cn(-c2ccccc2)nc1-c1cccs1` (centres undefined), the viability [1] is reported as 119% (inactive), the viability [2] is reported as 81.9% (inactive) and the viability [3] is reported as 91% (inactive). The differential viability (reversal) ([4]; H69AR cells + 2 uM doxorubicin) was -3.71% (inactive), the viability [4, 7] was 94.7% and the viability [4, 8] was 91%. For the same compound, the inhibition [5] was -6.49% (inactive) and the inhibition [6] was 1.09% (inactive).
